Test results: ChEMBL document CHEMBL3232870, “Discovery of 3-(4-methanesulfonylphenoxy)-N-[1-(2-methoxy-ethoxymethyl)-1H-pyrazol-3-yl]-5-(3-methylpyridin-2-yl)-benzamide as a novel glucokinase activator (GKA) for the treatment of type 2 diabetes mellitus” (Bioorg Med Chem, 2014); call rule not given here

Tests used:
Salmonella typhimurium [1] = test: Genotoxicity in Salmonella typhimurium TA98 assessed as increase in number of revertants at 1.5 to 5000 ug/plate by Ames test in absence of S9 fraction; type: toxicity, organism-based; conditions: salmonella enterica subsp. enterica serovar typhimurium
Summary of the method: (§1)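 Ames reverse mutation test by direct plate incorporation in S. typhimurium TA98 and TA100, with or without Aroclor 1254-induced rat liver S9 mix. Compound in DMSO at 1.5–5000 µg/plate, plated in top agar, incubated 37 °C for about 50 h, then revertant colonies counted. Plates were checked for precipitation and cytotoxicity. A positive was a reproducible, dose-related increase in revertants of more than 2-fold.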

Salmonella typhimurium [2] = test: Genotoxicity in Salmonella typhimurium TA100 assessed as increase in number of revertants at 1.5 to 5000 ug/plate by Ames test in presence of S9 fraction; type: toxicity, organism-based; conditions: salmonella enterica subsp. enterica serovar typhimurium; summary of the method: as §1
Mus musculus [3] = test: Toxicity in fasting C57BL/J6 mouse assessed as glucose lowering effect at 50 mg/kg, po after 30 to 360 mins; type: organism-based; parameters: dose 50 mg/kg, route oral; conditions: in vivo
Summary of the method: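 Eight-week-old male C57BL/6 mice were fasted 6 h with free access to water, then dosed orally with compound or 0.5% methylcellulose vehicle, with no glucose challenge. Blood glucose was followed up to 360 min, n = 6 per group.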

[4] = Volume of distribution at steady state in ICR mouse at 3 mg/kg, iv and 10 mg/kg, po; type: ADME, organism-based; conditions: in vivo, read-out: Vdss
Summary of the method: (§2)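 Male ICR mice and 7-week-old SD rats received a 3 mg/kg iv bolus or a 10 mg/kg oral gavage dose. Plasma was precipitated with 2 volumes of acetonitrile and analysed by HPLC. Parameters came from noncompartmental analysis.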

[5] = Volume of distribution at steady state in Sprague-Dawley rat at 3 mg/kg, iv and 10 mg/kg, po; type: ADME, organism-based; conditions: in vivo, read-out: Vdss; summary of the method: as §2
[6] = Mean residence time in Sprague-Dawley rat at 3 mg/kg, iv and 10 mg/kg, po; type: ADME, organism-based; conditions: in vivo; summary of the method: as §2
[7] = Elimination half life in ICR mouse at 3 mg/kg, iv and 10 mg/kg, po; type: ADME, organism-based; conditions: in vivo, read-out: beta t1/2 (converted)
Summary of the method: (§3)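 Male ICR mice and 7-week-old SD rats received a 3 mg/kg intravenous bolus or a 10 mg/kg oral gavage dose. Plasma was deproteinized with acetonitrile (2 volumes) and compound measured by HPLC. Parameters came from noncompartmental analysis.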

[8] = Elimination half life in Sprague-Dawley rat at 3 mg/kg, iv and 10 mg/kg, po; type: ADME, organism-based; conditions: in vivo, read-out: beta t1/2 (converted); summary of the method: as §3
[9] = AUC in Sprague-Dawley rat at 3 mg/kg, iv and 10 mg/kg, po; type: ADME, organism-based; conditions: plasma; summary of the method: as §3
[10] = Cmax in ICR mouse at 3 mg/kg, iv and 10 mg/kg, po; type: ADME, organism-based; conditions: in vivo; summary of the method: as §3
[11] = Tmax in ICR mouse at 3 mg/kg, iv and 10 mg/kg, po; type: ADME, organism-based; conditions: in vivo; summary of the method: as §2
[12] = Tmax in Sprague-Dawley rat at 3 mg/kg, iv and 10 mg/kg, po; type: ADME, organism-based; conditions: in vivo; summary of the method: as §2
[13] = Cmax in male Sprague-Dawley rat at 250 mg/kg, po measured on day 14; type: ADME, organism-based; parameters: dose 250 mg/kg, route oral; conditions: in vivo
Summary of the method: (§4)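 Sprague–Dawley rats, 5 weeks old at arrival, both sexes. Given the compound by oral gavage once daily for 14 days at 0, 250, 500 or 1000 mg/kg/day, with 0.5% methylcellulose as vehicle. Toxicokinetic parameters were determined on Day 1 and Day 14.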

[14] = Cmax in female Sprague-Dawley rat at 500 mg/kg, po measured on day 1; type: ADME, organism-based; parameters: dose 500 mg/kg, route oral; conditions: in vivo; summary of the method: as §4
[15] = Cmax in female Sprague-Dawley rat at 1000 mg/kg, po measured on day 1; type: ADME, organism-based; parameters: dose 1000 mg/kg, route oral; conditions: in vivo; summary of the method: as §4
[16] = Tmax in male Sprague-Dawley rat at 250 mg/kg, po measured on day 1; type: ADME, organism-based; parameters: dose 250 mg/kg, route oral; conditions: in vivo
Summary of the method: (§5)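 Sprague–Dawley rats of both sexes, 5 weeks old at arrival, received daily oral gavage at 0, 250, 500 or 1000 mg/kg/day for 14 days. Vehicle was 0.5% methylcellulose at 10 mL/kg. Toxicokinetics were taken on Day 1 and Day 14. Necropsy was by Day 15. Testis was fixed in modified Davidson's fixative, paraffin-sectioned and H&E-stained, with histopathology on control and high-dose groups only.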

[17] = Tmax in male Sprague-Dawley rat at 1000 mg/kg, po measured on day 1; type: ADME, organism-based; parameters: dose 1000 mg/kg, route oral; conditions: in vivo; summary of the method: as §5
[18] = AUC (0 to t) in male Sprague-Dawley rat at 1000 mg/kg, po measured on day 1; type: ADME, organism-based; parameters: dose 1000 mg/kg, route oral; conditions: plasma; summary of the method: as §4
[19] = AUC (0 to t) in female Sprague-Dawley rat at 250 mg/kg, po measured on day 14; type: ADME, organism-based; parameters: dose 250 mg/kg, route oral; conditions: plasma; summary of the method: as §4
Rattus norvegicus = test: Toxicity in Sprague-Dawley rat assessed as seminiferous tubule degeneration at 250 to 1000 mg/kg, po by hematoxylin and eosin staining-based microscopy; type: organism-based; parameters: dose 250-1000 mg/kg, route oral; conditions: in vivo; summary of the method: as §5
Canis familiaris = test: Toxicity in Beagle dog assessed as testicular effect administered repeated dose level of 100 mg/kg/day, po administered on days 3, 6 and 8 by hematoxylin and eosin staining-based microscopy; type: organism-based, Canis lupus familiaris; parameters: route oral; conditions: in vivo
Summary of the method: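 Dogs received escalating oral doses of 100, 300 and 1000 mg/kg/day over 8 days (Days 3, 6 and 8 for each dose). Vehicle was 0.5% methylcellulose at 5 mL/kg. Two animals were necropsied at termination, and testes were fixed in modified Davidson's fixative, paraffin-embedded, H&E-stained and examined microscopically.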

Cytochrome P450 2B6 = molecular target: T1, Cytochrome P450 2B6 (Homo sapiens, UniProt P20813); test: Inhibition of CYP2B6 in human liver microsomes; type: ADME
T1 sequence (P20813 whole entry): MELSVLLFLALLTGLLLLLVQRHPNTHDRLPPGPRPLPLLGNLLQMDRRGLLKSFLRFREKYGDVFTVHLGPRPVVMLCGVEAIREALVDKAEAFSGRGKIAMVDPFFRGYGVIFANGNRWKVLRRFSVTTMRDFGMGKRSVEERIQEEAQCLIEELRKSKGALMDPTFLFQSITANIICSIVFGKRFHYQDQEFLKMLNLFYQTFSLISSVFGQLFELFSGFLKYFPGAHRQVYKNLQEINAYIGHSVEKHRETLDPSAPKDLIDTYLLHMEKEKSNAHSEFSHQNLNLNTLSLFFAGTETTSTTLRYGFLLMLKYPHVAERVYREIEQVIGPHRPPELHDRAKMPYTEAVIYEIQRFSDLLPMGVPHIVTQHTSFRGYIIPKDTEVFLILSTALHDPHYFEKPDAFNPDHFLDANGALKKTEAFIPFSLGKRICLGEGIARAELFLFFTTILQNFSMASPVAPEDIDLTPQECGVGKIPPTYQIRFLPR
Summary of the method: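 Pooled human liver microsomes at 0.25 mg/mL, each with a CYP-selective substrate and test compound up to 25 µM, preincubated at 37 °C. It is stopped on ice with ice-cold acetonitrile and centrifuged, and the supernatant is analysed by LC–MS/MS.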

Mus musculus [20] = test: Toxicity in C57BL/J6 db/db mouse assessed as effect on body weight at 50 mg/kg, po; type: organism-based; parameters: dose 50 mg/kg, route oral; conditions: in vivo
[21] = Apparent permeability of the compound by PAMPA; type: physicochemical
[22] = Metabolic stability in dog liver microsomes assessed as compound remaining after 1 hr relative to control; type: ADME, Canis lupus familiaris; conditions: read-out: Stability
Summary of the method: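 Liver microsomes from mouse, dog or human were incubated with compound for 1 h, and the percentage of compound remaining was determined.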

Mus musculus [23] = test: Toxicity in C57BL/J6 mouse assessed as hypoglycemia at 150 mg/kg, po; conditions: in vivo

**Q.** Which results are given for COCCOCn1ccc(NC(=O)c2cc(Oc3ccc(S(C)(=O)=O)cc3)cc(-c3ncccc3C)c2)n1?
**A.** Activity (Salmonella typhimurium [1]): Non-toxic; Activity (Salmonella typhimurium [2]): Non-toxic; Activity (Mus musculus [3]): Toxic; Vd [4]: 0.18 L/kg; Vd [5]: 0.21 L/kg; MRT [6]: 22.2 min; half-life [7]: 84 min; half-life [8]: 18 min; AUC [9]: 3800 ng·h/mL; Cmax [10]: 11700 ng/mL; Tmax [11]: 15 min; Tmax [12]: 25.2 min; Cmax [13]: 1820 ng/mL; Cmax [14]: 4300 ng/mL; Cmax [15]: 7590 ng/mL; Tmax [16]: 2.7 h; Tmax [17]: 4 h; AUC(0-t) [18]: 35400 ng·h/mL; AUC(0-t) [19]: 17600 ng·h/mL; Activity (Rattus norvegicus): Non-toxic; Activity (Canis familiaris): Non-toxic; inhibition (INH) (Cytochrome P450 2B6): Not Active; Activity (Mus musculus [20]): Non-toxic; Papp [21]: 2.62 ×10⁻⁶ cm/s; remaining at 1 h [22]: > 60%; Activity (Mus musculus [23]): Non-toxic
